≈ marks a conversion by molar mass, not a printed value. Calls of active or inactive are those of the source. The rule behind the calls is not given here.
What was measured:
[1] = target: Neuronal acetylcholine receptor subunit alpha-7 (Rattus norvegicus) (UniProt Q05941); test: Positive allosteric modulator activity at rat alpha7 nAChR expressed in GH4C1 cells assessed as potentiation of acetylcholine response at 3 uM at -70 mV holding potential preincubated for 30 secs followed by co-application with acetylcholine by automated patch clamp assay; assay type: cell-based
Neuronal acetylcholine receptor subunit alpha-7 (Rattus norvegicus), sequence (Q05941 whole entry): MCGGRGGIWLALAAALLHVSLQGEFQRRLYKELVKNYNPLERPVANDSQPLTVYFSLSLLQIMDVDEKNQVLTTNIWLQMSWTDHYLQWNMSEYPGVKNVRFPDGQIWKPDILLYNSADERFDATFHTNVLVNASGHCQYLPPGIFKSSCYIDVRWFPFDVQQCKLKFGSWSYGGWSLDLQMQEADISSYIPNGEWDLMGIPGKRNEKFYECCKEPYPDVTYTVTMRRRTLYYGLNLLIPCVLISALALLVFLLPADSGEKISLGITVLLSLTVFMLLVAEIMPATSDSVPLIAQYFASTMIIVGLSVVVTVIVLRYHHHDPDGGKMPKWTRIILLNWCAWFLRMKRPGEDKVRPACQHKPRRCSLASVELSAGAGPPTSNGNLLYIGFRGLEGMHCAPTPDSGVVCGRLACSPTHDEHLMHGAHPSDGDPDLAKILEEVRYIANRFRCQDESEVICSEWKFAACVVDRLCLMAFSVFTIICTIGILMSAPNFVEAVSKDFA
Outline: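 Automated planar patch clamp on stable GH4C1 (rat) cell lines expressing rat α7 nAChR; test compound at 3 μM with an EC₂₀ acetylcholine challenge; percent change in peak current versus acetylcholine alone taken as P₃.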

[2] = Stability in human liver microsomes assessed as hepatic extraction ratio at 1 uM measured for 45 mins by LC-MS/MS analysis; assay type: ADME, Microsome; conditions: read-out: ERH
[3] = Stability in mouse liver microsomes assessed as hepatic extraction ratio at 1 uM measured for 45 mins by LC-MS/MS analysis; assay type: ADME, Microsome; conditions: read-out: ERH
[4] = Apparent permeability in human Caco2 cells; assay type: ADME, cell-based; conditions: Caco-2
[5] = Plasma clearance in Sprague-Dawley rat at 4 mg/kg administered as single IV bolus dose; assay type: ADME, organism-based
Outline: (§1)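 Single IV bolus of 4.0 mg/kg in male Sprague–Dawley rats; dosing solution 1.1 mg/mL in saline-based vehicle with 0.1 M hydroxypropyl-β-cyclodextrin and 10% (v/v) DMSO; plasma pharmacokinetic parameters derived.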

[6] = Volume of distribution at steady state in Sprague-Dawley rat at 4 mg/kg administered as single IV bolus dose; assay type: ADME, organism-based; conditions: in vivo, read-out: Vdss; outline: as §1
[7] = Oral bioavailability in Sprague-Dawley rat; assay type: ADME, organism-based; conditions: in vivo
[8] = Dose normalized AUC (0 to infinity) in Sprague-Dawley rat at 4 mg/kg administered as single IV bolus dose; assay type: ADME, organism-based; conditions: in vivo; outline: as §1
[9] = Half life in Sprague-Dawley rat plasma at 4 mg/kg administered as single IV bolus dose; assay type: ADME, organism-based; outline: as §1
Mus musculus [10] = test: Reversal of scopolamine-induced memory impairment in mouse assessed as increase in spontaneous alteration at 0.003 mg/kg, po administered with compond and scopolamine at 60 mins and 30 mins respectively prior to test by T-maze test; assay type: functional
Outline: (§2)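 Mouse T-maze continuous alternation task with scopolamine-induced impairment of spontaneous alternation; compound given orally in saline-based vehicle with 25% Cremophor ELP over 0.003–10.0 mg/kg; group means compared by one-way ANOVA then Fisher's PLSD, p < 0.05 significant.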

Mus musculus [11] = test: Reversal of scopolamine-induced memory impairment in mouse assessed as increase in spontaneous alteration at 0.03 mg/kg, po administered with compond and scopolamine at 60 mins and 30 mins respectively prior to test by T-maze test; assay type: functional; outline: as §2
Mus musculus [12] = test: Reversal of scopolamine-induced memory impairment in mouse assessed as increase in spontaneous alteration at 0.3 mg/kg, po administered with compond and scopolamine at 60 mins and 30 mins respectively prior to test by T-maze test; assay type: functional; outline: as §2
Mus musculus [13] = test: Reversal of scopolamine-induced memory impairment in mouse assessed as increase in spontaneous alteration at 3 mg/kg, po administered with compond and scopolamine at 60 mins and 30 mins respectively prior to test by T-maze test; assay type: functional; conditions: read-out: INH; outline: as §2
[14] = target: Neuronal acetylcholine receptor subunit alpha-7 (Rattus norvegicus, UniProt Q05941); test: (§3) Positive allosteric modulatory activity at rat alpha7 nAChR expressed in GH4C1 cells assessed as potentiation of acetylcholine response at -70 mV holding potential preincubated for 30 secs followed by co-application with acetylcholine by manual patch clamp assay; assay type: cell-based
Neuronal acetylcholine receptor subunit alpha-7, sequence (Q05941 whole entry): as above
Outline: (§4)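 Conventional manual patch-clamp with a fast-application system on stable GH4C1 cells expressing rat α7 nAChR; currents evoked by acetylcholine with and without test compound; peak-current change relative to acetylcholine alone gives potentiation (P₃ at 3 μM; concentration–response for EC₅₀ and Pmax).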

[15] = target: Neuronal acetylcholine receptor subunit alpha-7 (Rattus norvegicus) (UniProt Q05941); test: Positive allosteric modulatory activity at rat alpha7 nAChR expressed in GH4C1 cells assessed as potentiation of peak current at -70 mV holding potential preincubated for 30 secs followed by co-application with acetylcholine by manual patch clamp assay relative to acetylcholine-induced peak current; assay type: cell-based; outline: as §4
[16] = target: Neuronal acetylcholine receptor subunit alpha-7 (Rattus norvegicus) (UniProt Q05941); test: (§5) Positive allosteric modulatory activity at rat alpha7 nAChR expressed in GH4C1 cells assessed as AUC of potentiation of peak current at -70 mV holding potential preincubated for 30 secs followed by co-application with acetylcholine by manual patch clamp assay relative to peak current potentiation; assay type: cell-based; outline: as §4
[17] = target: Neuronal acetylcholine receptor subunit alpha-7 (Rattus norvegicus) (UniProt Q05941); test: as §5, with “of acetylcholine response at 3 uM” for “of peak current”, “by automated” for “by manual”, “to potentiation of” for “to peak”, “current response” for “current potentiation”; assay type: cell-based
[18] = Lipophilicity, log D of the compound at pH 7.4; assay type: physicochemical; conditions: buffer
[19] = Solubility of the compound at pH 6.5; assay type: physicochemical; conditions: buffer
[20] = Solubility of the compound at pH 2; assay type: physicochemical; conditions: buffer
Mus musculus [21] = test: Reversal of scopolamine-induced memory impairment in mouse assessed as increase in spontaneous alteration at 1 mg/kg, po administered with compond and scopolamine at 60 mins and 30 mins respectively prior to test by T-maze test; assay type: functional; conditions: read-out: INH; outline: as §2
Mus musculus [22] = test: Reversal of scopolamine-induced memory impairment in mouse assessed as spontaneous alteration at 3 to 30 mg/kg, po administered with compond and scopolamine at 60 mins and 30 mins respectively prior to test by T-maze test; assay type: functional, organism-based
Outline: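 Mouse T-maze continuous alternation task; reversal of scopolamine-induced loss of spontaneous alternation after ip or oral doses of 3 and 30 mg/kg; significant doses reported.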

Cytochrome P450 2C9 = Cytochrome P450 2C9 (Homo sapiens, UniProt P11712); test: Inhibition of CYP2C9 (unknown origin); assay type: ADME
Cytochrome P450 2C9, sequence (P11712 whole entry): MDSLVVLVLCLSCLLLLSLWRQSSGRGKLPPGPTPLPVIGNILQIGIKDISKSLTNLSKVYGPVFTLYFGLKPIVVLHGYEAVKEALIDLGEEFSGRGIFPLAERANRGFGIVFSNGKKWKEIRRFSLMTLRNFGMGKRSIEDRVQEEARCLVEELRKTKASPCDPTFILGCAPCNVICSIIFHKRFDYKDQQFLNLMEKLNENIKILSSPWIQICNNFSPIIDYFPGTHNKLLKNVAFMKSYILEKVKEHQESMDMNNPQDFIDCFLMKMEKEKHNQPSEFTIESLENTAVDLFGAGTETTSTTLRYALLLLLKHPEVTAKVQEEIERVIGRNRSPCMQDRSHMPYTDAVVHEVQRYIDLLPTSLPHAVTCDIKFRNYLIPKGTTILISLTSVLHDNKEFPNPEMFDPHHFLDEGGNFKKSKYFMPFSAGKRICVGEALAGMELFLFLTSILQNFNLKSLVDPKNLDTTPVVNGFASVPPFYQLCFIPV

[23] = target: Neuronal acetylcholine receptor subunit alpha-7 (Rattus norvegicus) (UniProt Q05941); test: Agonist activity at rat alpha7 nAChR expressed in GH4C1 cells assessed as current response at 3 uM at -70 mV holding potential by manual patch clamp assay; assay type: cell-based
Outline: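 Manual patch clamp with fast application on stable GH4C1 cells expressing α7 nAChR; test compound applied without acetylcholine to look for evoked currents.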

[24] = target: Neuronal acetylcholine receptor subunit alpha-7 (Rattus norvegicus) (UniProt Q05941); test: as §3; assay type: cell-based; outline: as §4
Cytochrome P450 2C19 = Cytochrome P450 2C19 (Homo sapiens, UniProt P33261); test: Inhibition of CYP2C19 (unknown origin); assay type: ADME
Cytochrome P450 2C19, sequence (P33261 whole entry): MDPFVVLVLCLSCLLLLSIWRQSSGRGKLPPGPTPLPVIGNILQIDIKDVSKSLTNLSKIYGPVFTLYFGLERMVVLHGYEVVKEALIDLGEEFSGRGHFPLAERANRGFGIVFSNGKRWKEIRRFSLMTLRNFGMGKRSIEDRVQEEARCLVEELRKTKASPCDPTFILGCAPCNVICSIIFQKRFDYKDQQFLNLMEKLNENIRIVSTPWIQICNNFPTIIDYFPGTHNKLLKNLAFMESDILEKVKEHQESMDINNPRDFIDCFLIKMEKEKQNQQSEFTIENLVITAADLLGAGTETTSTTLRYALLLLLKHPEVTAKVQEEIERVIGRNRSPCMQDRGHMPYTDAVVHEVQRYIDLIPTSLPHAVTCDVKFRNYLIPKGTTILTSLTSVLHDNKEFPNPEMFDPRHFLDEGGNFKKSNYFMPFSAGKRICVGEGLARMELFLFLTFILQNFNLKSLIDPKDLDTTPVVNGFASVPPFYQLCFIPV

Question: Which Activity [1] does the source give for `COc1ccc(Cl)cc1NC[C@H]1[C@H](c2ccc(S(N)(=O)=O)cc2)C1(C)C` here?
Answer: 11800%

Question: What about the hepatic extraction ratio at 0.75 h, 1 µM [2] of the same compound?
Answer: 0.59

Question: What about the hepatic extraction ratio at 0.75 h, 1 µM [3] of the same compound?
Answer: 0.71

Question: And the Papp [4]?
Answer: 140 nm/s

Question: And the clearance [5]?
Answer: 2.58 L/h/kg

Question: What about the Vd [6] of the same compound?
Answer: 5.1 L/kg

Question: What about the bioavailability [7] of the same compound?
Answer: 77%

Question: And the AUC/dose [8]?
Answer: 1 µM·h/mg

Question: What about the half-life [9] of the same compound?
Answer: 3.9 h

Question: And the inhibition in vivo at 0.003 mg/kg (Mus musculus [10])?
Answer: -3%

Question: What about the inhibition in vivo at 0.03 mg/kg (Mus musculus [11]) of the same compound?
Answer: 11%

Question: What about the inhibition in vivo at 0.3 mg/kg (Mus musculus [12]) of the same compound?
Answer: 65%

Question: What about the percent reversal of scopolamine-induced memory impairment at 3 mg/kg (Mus musculus [13]) of the same compound?
Answer: 90%

Question: And the EC50 [14]?
Answer: 0.063 µM

Question: And the Emax [15]?
Answer: 1630%

Question: And the Ratio [16]?
Answer: 25

Question: And the Ratio [17]?
Answer: 57

Question: What does the source list for `COc1ccc(Cl)cc1NC[C@@H]1[C@@H](c2ccc(S(N)(=O)=O)cc2)C1(C)C`?
Answer: Activity [1]: 1160%; logD [18]: 4.2; solubility [19]: 1.6 to 3.1 µg/mL (≈ 4.05 to 7.85 µM); solubility [20]: > 100 µg/mL; hepatic extraction ratio at 0.75 h, 1 µM [2]: 0.84; hepatic extraction ratio at 0.75 h, 1 µM [3]: 0.79; Papp [4]: 110 nm/s; clearance [5]: 2.1 L/h/kg; Vd [6]: 1.8 L/kg; bioavailability [7]: 62%; AUC/dose [8]: 1.2 µM·h/mg; half-life [9]: 1.2 h; inhibition in vivo at 0.003 mg/kg (Mus musculus [10]): -9%; inhibition in vivo at 0.03 mg/kg (Mus musculus [11]): 51%; inhibition in vivo at 0.3 mg/kg (Mus musculus [12]): 62%; percent reversal of scopolamine-induced memory impairment (increase in spontaneous alternation) at 1 mg/kg (Mus musculus [21]): 78%; percent reversal of scopolamine-induced memory impairment at 3 mg/kg (Mus musculus [13]): 78%; EC50 [14]: 1.9 µM; Emax [15]: 1570%; Ratio [16]: 1.7; Ratio [17]: 3.1

Question: Which Activity [1] does the source give for `COc1ccc(Cl)cc1NCC1C(c2ccc(S(N)(=O)=O)cc2)C1(C)C` (racemic) here?
Answer: 7900%

Question: And the solubility [19]?
Answer: > 100 µg/mL

Question: What about the solubility [20] of the same compound?
Answer: 1.6 to 3.1 µg/mL (≈ 4.05 to 7.85 µM)

Question: And the hepatic extraction ratio at 0.75 h, 1 µM [2]?
Answer: 0.64

Question: And the hepatic extraction ratio at 0.75 h, 1 µM [3]?
Answer: 0.82

Question: What about the inhibition (Mus musculus [22]) of the same compound?
Answer: Active

Question: And the IC50 (Cytochrome P450 2C9)?
Answer: > 10 µM

Question: And the inhibition [23]?
Answer: inactive

Question: And the Activity [24]?
Answer: Dose-dependent effect

Question: And the EC50 [14]?
Answer: 0.025 µM

Question: And the Emax [15]?
Answer: 650%

Question: What about the IC50 (Cytochrome P450 2C19) of the same compound?
Answer: > 10 µM
